# Measured values from paper PMC7551138 (Alzheimer's & Dementia : Translational Research & Clinical …, 2020).
# Tests used:
# [1] = intranasal 20.0 mg/kg; cited from earlier work
# healthy elderly subjects [2] = assay: Visual analogue scales; type: in vivo, human; settings: vs placebo, mean (confidence interval)
# Summary of the method: (§1)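 NeuroCart tests were repeated over time during the 7-day b.i.d. intranasal dosing: eye movements, N-back with 3 working-memory-load conditions, pharmaco-EEG, and 100-mm VAS (Bond and Lader mood/alertness/calmness; nausea). In the 22 mg cohort, EEG at 30 min and 3 h post-dose was dropped. Analysis was mixed-model ANOVA (treatment, time, treatment×time fixed; subject random; baseline covariate), giving LSM difference versus placebo with CI.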
# healthy elderly subjects [3] = assay: PK‐PD analysis, nonlinear mixed‐effect modeling of adaptive tracking; type: in vivo, human
# Summary of the method: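 Nonlinear mixed-effects PK-PD modelling used plasma and CSF data from this study plus earlier first-in-human data. Oral comparator data were dose-corrected. […] models linked plasma concentration of the active cleavage product to adaptive tracking, testing direct-effect, turnover and effect-compartment forms. Inter-individual and inter-occasion variability were assessed. Covariates were added stepwise at p<0.01, then removed by backward elimination at p<0.001. Emax and EC50 (mg/L) are given with 95% CI.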
# healthy elderly subjects [4] = assay: Monitoring of treatment‐emergent adverse events; type: in vivo, human
# Summary of the method: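 Randomised, double-blind, placebo-controlled trial in healthy subjects aged ≥65 (n=48; 12 active:4 placebo per cohort, placebos pooled). Intranasal test compound 5.5, 11 or 22 mg or 0.9% NaCl b.i.d. for 7 days, 6 h between doses. The 11 mg active subjects later got one open-label oral 16 mg dose of the parent drug. Safety was tracked by TEAEs, nasal examination, vital signs, ECG and safety bloods.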
# healthy elderly subjects [5] = assay: Visual verbal learning test; type: in vivo, human; settings: for VVLT Delayed word recall correct / VVLT Delayed word recognition RT correct / VVLT Delayed word recognition correct / VVLT Word recall correct 1 / VVLT Word recall correct 2 / VVLT Word recall correct 3: vs placebo, mean (confidence interval)
# Summary of the method: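 Thirty words were shown repeatedly, with immediate recall after each presentation. After 30 min, delayed recall and recognition among distractor words were tested. This test was not repeated within a day. Analysis was mixed-model ANOVA (treatment, day, treatment×day fixed; subject random), giving LSM difference versus placebo with CI.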
# healthy elderly subjects [6] = assay: NeuroCart eye movements; type: in vivo, human; settings: vs placebo, mean (confidence interval)
# Summary of the method: as §1
# [7] = 5.5 mg b.i.d. intranasal 7 days
# [8] = 5.5 mg b.i.d. intranasal, within 24 hours after first administration, dosing day 1
# [9] = 22 mg b.i.d. intranasal, within 24 hours after first administration, dosing day 1
smiles,measurement,setting,value
COc1ccc2c3c1O[C@H]1C[C@@H](OC(=O)c4ccccc4)C=C[C@@]31CCN(C)C2 [Gln‐1062],blood‐to‐brain ratio,[1],10.2 mg/kg
same,VAS Alertness,healthy elderly subjects [2]; [7],"−1.09 (−3.74, 1.57) P = 0.4134 mm"
same,VAS Calmness,healthy elderly subjects [2]; [7],"0.44 (−2.59, 3.48) P = 0.7694 mm"
same,VAS Mood,healthy elderly subjects [2]; [7],"−0.92 (−3.98, 2.13) P = 0.5462 mm"
same,VAS Alertness,healthy elderly subjects [2]; 11 mg b.i.d. intranasal 7 days,"0.63 (−2.15, 3.41) P = 0.6514 mm"
same,VAS Calmness,healthy elderly subjects [2]; 11 mg b.i.d. intranasal 7 days,"0.27 (−2.86, 3.40) P = 0.8615 mm"
same,VAS Mood,healthy elderly subjects [2]; 11 mg b.i.d. intranasal 7 days,"−0.49 (−3.59, 2.62) P = 0.7530 mm"
same,VAS Alertness,healthy elderly subjects [2]; 22 mg b.i.d. intranasal 7 days,"−0.21 (−2.86, 2.44) p = 0.8735 mm"
same,VAS Calmness,healthy elderly subjects [2]; 22 mg b.i.d. intranasal 7 days,"0.44 (−2.61, 3.49) P = 0.7734 mm"
same,VAS Mood,healthy elderly subjects [2]; 22 mg b.i.d. intranasal 7 days,"−0.68 (−3.66, 2.29) P = 0.6455 mm"
same,maximum increase (Emax) of adaptive tracking,"healthy elderly subjects [3]; direct effect model on galantamine plasma concentration, 95% CI 1.15–5.90",1.91
same,"concentration resulting in half of the maximum (EC50), adaptive tracking","healthy elderly subjects [3]; galantamine plasma concentration, direct effect model, by drug dosed",0.0231 µg/mL
same,TEAEs within 24 hours: All gastrointestinal disorders,healthy elderly subjects [4]; [8],1 (8.3) number of subjects (percentage
same,TEAEs within 24 hours: Any events,healthy elderly subjects [4]; [8],7 (58.3) number of subjects (percentage
same,TEAEs within 24 hours: Nausea,healthy elderly subjects [4]; [8],1 (8.3) number of subjects (percentage
same,TEAEs within 24 hours: Vomiting,healthy elderly subjects [4]; [8],1 (8.3) number of subjects (percentage
same,TEAEs within 24 hours: Any events,"healthy elderly subjects [4]; 11 mg b.i.d. intranasal, within 24 hours after first administration, dosing day 1",12 (100.0) number of subjects (percentage
same,TEAEs within 24 hours: All gastrointestinal disorders,healthy elderly subjects [4]; [9],6 (50.0) number of subjects (percentage
same,TEAEs within 24 hours: Any events,healthy elderly subjects [4]; [9],12 (100.0) number of subjects (percentage
same,TEAEs within 24 hours: Diarrhea,healthy elderly subjects [4]; [9],2 (16.7) number of subjects (percentage
same,TEAEs within 24 hours: Nausea,healthy elderly subjects [4]; [9],5 (41.7) number of subjects (percentage
same,TEAEs within 24 hours: Vomiting,healthy elderly subjects [4]; [9],3 (25.0) number of subjects (percentage
same,intensity of TEAEs,"healthy elderly subjects [4]; 5.5 to 22 mg b.i.d., 7 days",mild or moderate
same,serious adverse events,"healthy elderly subjects [4]; 5.5 to 22 mg b.i.d., 7 days",no serious adverse events
same,safety and tolerability,healthy elderly subjects [4]; up to 22 mg b.i.d. intranasal for 7 days,safe and well tolerated
same,VVLT Delayed word recall correct,healthy elderly subjects [5]; [7],"0.36 (−2.02, 2.73) P = 0.7624"
same,VVLT Delayed word recognition RT correct,healthy elderly subjects [5]; [7],"−49.93 (−166.97, 67.10) P = 0.3944 msec"
same,VVLT Delayed word recognition correct,healthy elderly subjects [5]; [7],"−2.60 (−6.60, 1.40) P = 0.1967"
same,VVLT Word recall correct 1,healthy elderly subjects [5]; [7],"0.36 (−1.31, 2.03) P = 0.6635"
same,VVLT Word recall correct 2,healthy elderly subjects [5]; [7],"−0.45 (−2.44, 1.55) P = 0.6545"
same,VVLT Word recall correct 3,healthy elderly subjects [5]; [7],"−0.12 (−2.42, 2.17) P = 0.9136"
same,VVLT Delayed word recall correct,healthy elderly subjects [5]; 11 mg b.i.d. intranasal 7 days,"−0.73 (−3.15, 1.70) P = 0.5486"
same,VVLT Delayed word recognition RT correct,healthy elderly subjects [5]; 11 mg b.i.d. intranasal 7 days,"−30.91 (−150.24, 88.41) P = 0.6041 msec"
same,VVLT Delayed word recognition correct,healthy elderly subjects [5]; 11 mg b.i.d. intranasal 7 days,"−2.19 (−6.24, 1.87) P = 0.2825"
same,VVLT Word recall correct 1,healthy elderly subjects [5]; 11 mg b.i.d. intranasal 7 days,"0.62 (−1.07, 2.32) P = 0.4608"
same,VVLT Word recall correct 2,healthy elderly subjects [5]; 11 mg b.i.d. intranasal 7 days,"−0.63 (−2.65, 1.40) P = 0.5370"
same,VVLT Word recall correct 3,healthy elderly subjects [5]; 11 mg b.i.d. intranasal 7 days,"−0.89 (−3.23, 1.44) P = 0.4444"
same,VVLT Delayed word recall correct,healthy elderly subjects [5]; 22 mg b.i.d. intranasal 7 days,"0.48 (−1.89, 2.86) P = 0.6838"
same,VVLT Delayed word recognition RT correct,healthy elderly subjects [5]; 22 mg b.i.d. intranasal 7 days,"−120.03 (−237.07,−3.00) P = 0.0447 msec"
same,VVLT Delayed word recognition correct,healthy elderly subjects [5]; 22 mg b.i.d. intranasal 7 days,"−0.43 (−4.43, 3.57) P = 0.8291"
same,VVLT Word recall correct 1,healthy elderly subjects [5]; 22 mg b.i.d. intranasal 7 days,"−0.12 (−1.79, 1.54) P = 0.8816"
same,VVLT Word recall correct 2,healthy elderly subjects [5]; 22 mg b.i.d. intranasal 7 days,"−0.01 (−2.00, 1.99) P = 0.9959"
same,VVLT Word recall correct 3,healthy elderly subjects [5]; 22 mg b.i.d. intranasal 7 days,"0.99 (−1.30, 3.29) P = 0.3883"
same,"effects on VVLT, eye movements and VAS mood, calmness, alertness and nausea",healthy elderly subjects [5]; compared with placebo,No significant and consistent effects
same,Saccadic Inaccuracy,healthy elderly subjects [6]; [7],"0.59 (−0.46, 1.64) P = 0.2627%"
same,Saccadic Peak Velocity,healthy elderly subjects [6]; [7],"−0.06 (−21.97, 21.85) P = 0.9958 deg/s"
same,Saccadic Reaction Time,healthy elderly subjects [6]; [7],"−0.0112 (−0.0224,−0.0001) P = 0.0481 sec"
same,Smooth Pursuit,healthy elderly subjects [6]; [7],"−1.28 (−5.10, 2.53) P = 0.5011%"
same,Saccadic Inaccuracy,healthy elderly subjects [6]; 11 mg b.i.d. intranasal 7 days,"0.20 (−0.89, 1.30) P = 0.7099%"
same,Saccadic Peak Velocity,healthy elderly subjects [6]; 11 mg b.i.d. intranasal 7 days,"5.03 (−17.82, 27.87) P = 0.6588 deg/s"
same,Saccadic Reaction Time,healthy elderly subjects [6]; 11 mg b.i.d. intranasal 7 days,"−0.0018 (−0.0134, 0.0098) P = 0.7546 sec"
same,Smooth Pursuit,healthy elderly subjects [6]; 11 mg b.i.d. intranasal 7 days,"−0.10 (−4.04, 3.84) P = 0.9597%"
same,Saccadic Inaccuracy,healthy elderly subjects [6]; 22 mg b.i.d. intranasal 7 days,"0.51 (−0.56, 1.58) P = 0.3393%"
